Results taken from ChEMBL document CHEMBL4513216, “Probing the Open Global Health Chemical Diversity Library for Multistage-Active Starting Points for Next-Generation Antimalarials” (ACS Infect Dis, 2020).

Assay: Toxicity liver stage against HepG2, at 10uM
Type: cell-based
Parameters: test concentration 10 uM, cell line HepG2-A16-CD81EGFP
Details: human, HepG2-A16-CD81EGFP cells; read-out: INHIBITION
Procedure, shortened: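 Uninfected HepG2-A16-CD81EGFP cells, 3 × 10^3 per well, 1536-well, plated on prespotted compound at 10 μM final, parasite-free screening media added to match infected plates; puromycin 10 μM positive, DMSO 0.5% negative; run in parallel with 48 h PbLuc assay at 37 °C, 5% CO2; viability by CellTiter-Glo luminescence, normalized to controls.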

Going from `CCc1noc(C(C)N2CCN(C)CC2)n1` (stereo not given) to `CCc1cnc(N)nc1N1CCN(C(C)=O)CC1`, the cytotoxicity at 10 µM falls from -3.21% to -51.7%.

Going from `O=C(NCc1nc(C2CC2)no1)N1CCOC(c2ccccc2)C1` (stereo not given) to `c1ccc(-c2noc(C3CCN(CCCn4cncn4)CC3)n2)cc1`, the cytotoxicity at 10 µM rises from -45.2% to -14.3%.

Going from `COC[C@H]1CC[C@H]2[C@H](CCN2S(=O)(=O)c2ccccc2)O1` to `O=C(CCc1cc(O)no1)N1CCCC(COc2ccccc2F)C1` (stereo not given), the cytotoxicity at 10 µM rises from -1.45% to 0.296%.

Compared with `COc1ccc(CNC(=O)NC2CCN(C)CC2)c(C(F)(F)F)c1`, `CCNC(=O)NC(=O)CN1CCC(c2c[nH]c3ccc(OC)cc23)CC1` is lower in cytotoxicity at 10 µM: -12.2% for the first, -12.9% for the second.

First: Cn1cc(C(=O)N[C@@H]2CN(CC3CCOCC3)[C@@H]3CCCO[C@@H]32)cn1
Second: COc1cc(N2C[C@H]3CCC[C@@H](CN4CCCC4)[C@H]3C2)ncn1
The cytotoxicity at 10 µM of the first is higher: 6.64% for the first, -79% for the second.

Going from `CC(C)C(NC(=O)c1cnc(N2CCOCC2)nc1)c1cccs1` (stereo not given) to `Cc1cnc(-c2nc(C3CCCN(Cc4cccs4)C3)no2)cn1` (stereo not given), the cytotoxicity at 10 µM falls from 9.71% to 1.33%.

First: CC1=Nc2c(c(=O)[nH]n2C(C)C)C(c2ccc3ncccc3c2)S1 (stereo not given)
Second: CC(Cn1cccn1)NCc1csc(-c2ccsc2)n1 (stereo not given)
The cytotoxicity at 10 µM of the first is higher: 4.66% for the first, -3.96% for the second.

Going from `CN(Cc1cn2c(n1)CN(C(=O)c1cccnc1)CC2)Cc1ccco1` to `Cc1cc(C(=O)N2CCn3cc(CN4CCOCC4)nc3C2)no1`, the cytotoxicity at 10 µM falls from -2.19% to -75.7%.

Going from `CS(=O)(=O)NCc1cnc2n1CCN(Cc1ccoc1)CC2` to `CN1C(=O)C(c2cccnc2)CC12CCN(Cc1nccs1)CC2` (stereo not given), the cytotoxicity at 10 µM rises from -4.1% to -1.16%.

First: Cc1cnc(N2CCOC3(CCCN(CC(=O)N(C)C)C3)C2)nc1 (stereo not given)
Second: Cn1cc(CN2CC3(CCN(C(=O)c4cscn4)C3)C2)cn1
The cytotoxicity at 10 µM of the first is higher: 8.67% for the first, -11.9% for the second.

First: CN(C)C(=O)CCS(=O)(=O)Cc1coc(-c2ccc(F)cc2)n1
Second: CN(C)C(=O)Cc1ccc(NC(=O)c2cn(C)nn2)cc1
The cytotoxicity at 10 µM of the first is higher: -2.26% for the first, -5.27% for the second.

Compared with `Cc1ccoc1C(=O)N1Cc2c(Cn3ccnc3)nn(C)c2C1`, `Cc1nn(C)c2cn(CC(=O)N3CCc4ccccc4C3)nc12` is higher in cytotoxicity at 10 µM: -68.5% for the first, 8.41% for the second.

First: Cc1noc(C)c1CN1C(=O)[C@@H]2CC[C@H]1CN(Cc1cccnc1N)C2
Second: Cc1noc(C)c1CNC(=O)N1CCC(Cc2cnn(C)c2)C1 (stereo not given)
The cytotoxicity at 10 µM of the first is higher: 19.7% for the first, -8.66% for the second.

First: COc1ccc(-n2ccc(C(=O)NCCN3CCC(C)CC3)n2)cc1
Second: COc1ccc(C2(C(=O)N3CC(c4cccnc4)C3)CC2(C)C)cc1 (stereo not given)
The cytotoxicity at 10 µM of the first is lower: -6.48% for the first, 12.3% for the second.

Compared with `COCCCN1CC2(CCC1=O)CCN(Cc1cc(C)no1)CC2`, `COc1cccc(CN2CC3(CCNCC3)CCC2=O)c1OC` is higher in cytotoxicity at 10 µM: 4.08% for the first, 6.39% for the second.

Going from `OCC1(Cc2ccc(Cl)cc2)CCN(Cc2ccccc2O)CC1` to `Nc1ccnc(N2CCC(CCc3ccccc3)(C(=O)O)CC2)n1`, the cytotoxicity at 10 µM rises from -137% to -3.65%.

First: CN1CCOC(C(=O)Nc2nc(-c3ccc(Cl)cc3)n[nH]2)C1 (stereo not given)
Second: O=C(CSC1=NS(=O)(=O)c2cc(F)ccc2N1)Nc1ccc(Cl)c(Cl)c1
The cytotoxicity at 10 µM of the first is lower: -4.34% for the first, 11.5% for the second.

Going from `COCc1cc(N(C)Cc2cnccn2)nc(C(C)(C)C)n1` to `COc1nc(C)c(C(=O)N(C)Cc2nc(-c3ccccn3)no2)s1`, the cytotoxicity at 10 µM falls from 8.24% to -8.44%.

Going from `Cc1ccc(NC(=O)CNc2ccccc2C(N)=O)c(C)c1` to `O=C(Cc1cccs1)NS(=O)(=O)c1cccc2cnccc12`, the cytotoxicity at 10 µM falls from 1.15% to -14.6%.

Compared with `CNc1cc(N2CCCC2CNCc2cnc(C)s2)ncn1` (stereo not given), `Cc1cccc(C(=O)N2CCCC(c3nccn3Cc3cscn3)C2)n1` (stereo not given) is higher in cytotoxicity at 10 µM: -3.78% for the first, -1.28% for the second.

Compared with `CCOC1CCN(C(=O)NCc2cccc(-n3cccn3)c2)CC1`, `CN(CCc1ccncc1)Cc1c(C2CCCC2)[nH]c2ncccc12` is higher in cytotoxicity at 10 µM: 0.944% for the first, 1.46% for the second.

Going from `CCOC(C)c1nc(CN2CCNCC2)cs1` (stereo not given) to `O=S(=O)(NCCC(O)c1cccs1)c1c(F)cccc1F` (stereo not given), the cytotoxicity at 10 µM rises from -13.3% to -0.00815%.

Work on `NC(=O)CCn1cc(CNCCCc2ccncc2)c2ccccc21` yielded a cytotoxicity at 10 µM of 7.28%.
